Laboratory results published in ChEMBL document CHEMBL3774312, “5-Substituted 3-isopropyl-7-[4-(2-pyridyl)benzyl]amino-1(2)H-pyrazolo[4,3-d]pyrimidines with anti-proliferative activity as potent and selective inhibitors of cyclin-dependent kinases” (Eur J Med Chem, 2016).
The source made the active and inactive calls. No cut-off for these calls is given here.

Legend:
[1] = biological target: Cyclin-dependent kinase 2 (Homo sapiens) (UniProt P24941); test: Inhibition of CDK2 in human G361 cells assessed as reduction in phosphorylation of RNA polymerase 2 at C-terminus at 0.1 to 1 uM incubated for 24 hrs by immunoblotting analysis; format: cell-based; conditions: G-361
In short: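 Treated G361 cells were lysed in Laemmli buffer, run on SDS-PAGE and blotted to nitrocellulose. Blots were probed overnight with antibodies to RNA polymerase II phosphorylated at S5 and S2, and to total RNA polymerase II (ARNA-3). Peroxidase secondaries were then applied and signal was detected by ECL with a CCD camera.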

[2] = biological target: Cyclin-dependent kinase 2/cyclin E1 (Homo sapiens, UniProt P24941); test: Inhibition of CDK2/Cyclin E (unknown origin) expressed in sf9 cells using histone H1 as substrate in presence of [gamma33P]-ATP; format: cell-based
[3] = biological target: Calcium/calmodulin-dependent protein kinase kinase 2 (Homo sapiens) (UniProt Q96RR4); test: Inhibition of recombinant CAMKKB (unknown origin) assessed as residual activity at 1 uM relative to control
Calcium/calmodulin-dependent protein kinase kinase 2 (Homo sapiens), sequence (Q96RR4 2-588 limits assumed): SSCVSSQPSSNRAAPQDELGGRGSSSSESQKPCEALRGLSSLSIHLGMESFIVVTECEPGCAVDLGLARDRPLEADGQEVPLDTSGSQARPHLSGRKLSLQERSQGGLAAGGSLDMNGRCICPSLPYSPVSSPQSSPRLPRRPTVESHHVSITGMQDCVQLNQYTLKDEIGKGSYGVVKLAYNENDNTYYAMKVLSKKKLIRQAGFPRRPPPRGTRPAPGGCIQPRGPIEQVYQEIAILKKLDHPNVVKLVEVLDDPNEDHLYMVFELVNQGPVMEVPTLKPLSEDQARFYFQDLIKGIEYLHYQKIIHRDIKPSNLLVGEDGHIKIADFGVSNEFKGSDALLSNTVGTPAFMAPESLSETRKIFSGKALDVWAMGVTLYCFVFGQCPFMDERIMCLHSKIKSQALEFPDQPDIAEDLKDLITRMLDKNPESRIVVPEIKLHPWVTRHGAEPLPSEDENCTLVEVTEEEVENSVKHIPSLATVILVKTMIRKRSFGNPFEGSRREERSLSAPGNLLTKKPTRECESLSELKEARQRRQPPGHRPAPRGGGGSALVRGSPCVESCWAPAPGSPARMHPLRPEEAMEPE

[4] = biological target: Casein kinase I isoform delta (Homo sapiens) (UniProt P48730); test: Inhibition of recombinant CK1delta (unknown origin) assessed as residual activity at 1 uM relative to control
[5] = biological target: AMP-activated protein kinase, AMPK (Homo sapiens) (UniProt P54646+O43741+P54619+Q9UGJ0+Q9Y478+Q13131+Q9UGI9); test: Inhibition of recombinant human AMPK assessed as residual activity at 1 uM relative to control; format: protein-complex assay
[6] = biological target: Serine/threonine-protein kinase PAK 4 (Homo sapiens) (UniProt O96013); test: Inhibition of recombinant PAK4 (unknown origin) assessed as residual activity at 1 uM relative to control
Serine/threonine-protein kinase PAK 4 (Homo sapiens), sequence (O96013 whole entry, looked up): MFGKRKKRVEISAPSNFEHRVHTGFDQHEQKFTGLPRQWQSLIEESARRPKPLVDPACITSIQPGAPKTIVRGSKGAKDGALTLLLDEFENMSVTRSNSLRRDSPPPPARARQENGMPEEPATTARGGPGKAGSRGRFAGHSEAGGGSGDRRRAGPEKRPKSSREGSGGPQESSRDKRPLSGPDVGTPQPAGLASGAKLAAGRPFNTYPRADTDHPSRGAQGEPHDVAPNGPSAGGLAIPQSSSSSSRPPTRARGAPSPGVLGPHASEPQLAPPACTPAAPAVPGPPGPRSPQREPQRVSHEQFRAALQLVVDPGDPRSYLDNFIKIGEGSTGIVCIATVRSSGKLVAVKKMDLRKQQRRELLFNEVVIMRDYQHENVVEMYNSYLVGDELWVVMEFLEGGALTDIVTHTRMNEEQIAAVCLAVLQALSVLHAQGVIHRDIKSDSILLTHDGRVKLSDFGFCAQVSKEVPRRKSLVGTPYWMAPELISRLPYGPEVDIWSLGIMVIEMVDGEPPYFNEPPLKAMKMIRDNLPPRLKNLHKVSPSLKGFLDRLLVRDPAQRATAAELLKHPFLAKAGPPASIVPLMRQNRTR

[7] = biological target: Calcium/calmodulin-dependent protein kinase type 1 (Homo sapiens) (UniProt Q14012); test: Inhibition of recombinant CAMK1 (unknown origin) assessed as residual activity at 1 uM relative to control
Calcium/calmodulin-dependent protein kinase type 1 (Homo sapiens), sequence (Q14012 whole entry, looked up): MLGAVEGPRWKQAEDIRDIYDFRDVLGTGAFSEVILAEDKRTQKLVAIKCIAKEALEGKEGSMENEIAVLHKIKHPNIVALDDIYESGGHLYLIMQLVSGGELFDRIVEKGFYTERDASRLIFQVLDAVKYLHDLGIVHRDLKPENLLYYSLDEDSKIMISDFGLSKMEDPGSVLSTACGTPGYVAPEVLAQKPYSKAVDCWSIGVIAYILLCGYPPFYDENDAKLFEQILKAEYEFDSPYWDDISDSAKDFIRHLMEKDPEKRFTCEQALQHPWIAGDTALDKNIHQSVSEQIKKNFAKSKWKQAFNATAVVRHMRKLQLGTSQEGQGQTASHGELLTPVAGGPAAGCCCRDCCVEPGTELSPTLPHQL

[8] = biological target: Serine/threonine-protein kinase Chk2 (Homo sapiens) (UniProt O96017); test: Inhibition of recombinant CHK2 (unknown origin) assessed as residual activity at 1 uM relative to control
Serine/threonine-protein kinase Chk2 (Homo sapiens), sequence (O96017 whole entry): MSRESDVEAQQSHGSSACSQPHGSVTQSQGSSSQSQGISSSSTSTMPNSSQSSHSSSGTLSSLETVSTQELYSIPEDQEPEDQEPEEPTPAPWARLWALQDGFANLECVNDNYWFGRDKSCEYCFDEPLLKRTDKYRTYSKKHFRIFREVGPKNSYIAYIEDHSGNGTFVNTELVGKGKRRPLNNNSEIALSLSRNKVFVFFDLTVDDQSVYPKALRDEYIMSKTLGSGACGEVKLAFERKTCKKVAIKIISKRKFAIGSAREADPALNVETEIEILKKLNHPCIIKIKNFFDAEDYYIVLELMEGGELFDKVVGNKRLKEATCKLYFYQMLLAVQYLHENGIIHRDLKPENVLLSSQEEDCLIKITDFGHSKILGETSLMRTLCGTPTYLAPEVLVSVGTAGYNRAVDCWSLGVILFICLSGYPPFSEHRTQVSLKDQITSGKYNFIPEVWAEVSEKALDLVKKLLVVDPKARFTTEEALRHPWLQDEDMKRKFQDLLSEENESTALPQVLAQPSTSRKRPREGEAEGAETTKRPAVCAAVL

[9] = system: MCF7; test: Cytotoxicity against human MCF7 cells assessed as reduction in cell viability after 72 hrs by calcein AM staining based fluorescence assay; format: functional
In short: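 Cells were grown in DMEM with 10% FBS, penicillin and streptomycin at 37 °C in 5% CO2. Three doses were tested in triplicate for 72 h.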

[10] = (§1) Cytotoxicity against human HCT116 cells assessed as reduction in cell viability after 72 hrs by calcein AM staining based fluorescence assay; format: functional; conditions: HCT-116, 72 h
In short: (§2)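 Cells were grown in DMEM with 10% FBS, penicillin and streptomycin at 37 °C in 5% CO2. Three doses were tested in triplicate for 72 h. Live cells were read by Calcein AM fluorescence at 485/538 nm.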

[11] = system: HCT-116; test: as §1; format: functional; in short: as §2
[12] = Cell cycle arrest in BrdU pulse-labelled human HCT116 cells assessed as accumulation at subG1 phase at 125 to 500 nM after 24 hrs by propidium iodide staining based flow cytometry; format: functional; conditions: HCT-116
[13] = Cell cycle arrest in BrdU pulse-labelled human HCT116 cells assessed as accumulation at late S phase at 125 to 500 nM after 24 hrs by propidium iodide staining based flow cytometry; format: functional; conditions: HCT-116
[14] = system: MCF7; test: Cell cycle arrest in BrdU pulse-labelled human MCF7 cells assessed as decrease in cells at S phase at 8 to 250 nM after 24 hrs by propidium iodide staining based flow cytometry; format: functional
[15] = system: HCT-116; test: Induction of apoptosis in human HCT116 cells assessed as decrease in MCL-1 expression incubated for 24 hrs by immunoblotting analysis; format: functional, cell-based
In short: (§3)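 HCT-116 cells were treated with different doses for 24 h and harvested into Laemmli buffer. Proteins were separated by SDS-PAGE and blotted to nitrocellulose. Membranes were probed overnight with primary antibodies (anti-PARP F-2, anti-Mcl-1 S-19, anti-p53 DO-1), then with peroxidase secondaries. Bands were detected by ECL with a CCD camera, with tubulin as loading control.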

[16] = system: HCT-116; test: Induction of apoptosis in human HCT116 cells assessed as increase in p53 expression at 250 to 500 nM incubated for 24 hrs by immunoblotting analysis; format: functional, cell-based; in short: as §3
[17] = system: G-361; test: Induction of apoptosis in human G361 cells assessed as caspase3 activation using Ac-DEVD-AMC as substrate at 5 times IC50 preincubated for 24 hrs followed by substrate addition measured after 3 hrs by fluorescence assay; format: functional, cell-based
[18] = biological target: Dual specificity protein kinase TTK (Homo sapiens) (UniProt P33981); test: Inhibition of recombinant TTK (unknown origin) assessed as residual activity at 1 uM relative to control
Dual specificity protein kinase TTK (Homo sapiens), sequence (P33981 whole entry): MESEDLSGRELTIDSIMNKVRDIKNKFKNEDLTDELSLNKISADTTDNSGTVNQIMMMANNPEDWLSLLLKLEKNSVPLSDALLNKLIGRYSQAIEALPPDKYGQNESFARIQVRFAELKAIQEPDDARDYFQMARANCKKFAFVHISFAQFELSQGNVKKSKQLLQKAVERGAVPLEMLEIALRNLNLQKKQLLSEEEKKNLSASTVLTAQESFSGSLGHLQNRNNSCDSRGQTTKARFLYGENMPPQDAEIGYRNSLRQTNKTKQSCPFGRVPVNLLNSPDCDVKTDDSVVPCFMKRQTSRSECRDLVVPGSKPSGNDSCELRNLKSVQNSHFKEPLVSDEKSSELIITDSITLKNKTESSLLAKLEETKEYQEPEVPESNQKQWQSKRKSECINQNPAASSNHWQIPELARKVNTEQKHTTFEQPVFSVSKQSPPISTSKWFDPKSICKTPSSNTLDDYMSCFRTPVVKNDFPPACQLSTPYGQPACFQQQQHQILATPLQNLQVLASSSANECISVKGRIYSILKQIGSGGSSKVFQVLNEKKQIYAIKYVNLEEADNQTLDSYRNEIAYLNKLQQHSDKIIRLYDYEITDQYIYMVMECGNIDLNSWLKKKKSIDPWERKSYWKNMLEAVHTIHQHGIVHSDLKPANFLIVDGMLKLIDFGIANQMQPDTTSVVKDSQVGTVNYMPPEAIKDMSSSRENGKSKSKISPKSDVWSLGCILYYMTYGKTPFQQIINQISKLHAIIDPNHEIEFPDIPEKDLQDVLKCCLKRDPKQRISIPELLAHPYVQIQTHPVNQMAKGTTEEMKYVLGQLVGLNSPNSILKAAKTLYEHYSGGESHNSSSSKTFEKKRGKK

[19] = biological target: Serine/threonine-protein kinase Nek6 (Homo sapiens) (UniProt Q9HC98); test: Inhibition of recombinant NEK6 (unknown origin) assessed as residual activity at 1 uM relative to control
[20] = biological target: Aurora kinase B (Homo sapiens) (UniProt Q96GD4); test: Inhibition of recombinant Aurora B (unknown origin) assessed as residual activity at 1 uM relative to control
Aurora kinase B (Homo sapiens), sequence (Q96GD4 whole entry): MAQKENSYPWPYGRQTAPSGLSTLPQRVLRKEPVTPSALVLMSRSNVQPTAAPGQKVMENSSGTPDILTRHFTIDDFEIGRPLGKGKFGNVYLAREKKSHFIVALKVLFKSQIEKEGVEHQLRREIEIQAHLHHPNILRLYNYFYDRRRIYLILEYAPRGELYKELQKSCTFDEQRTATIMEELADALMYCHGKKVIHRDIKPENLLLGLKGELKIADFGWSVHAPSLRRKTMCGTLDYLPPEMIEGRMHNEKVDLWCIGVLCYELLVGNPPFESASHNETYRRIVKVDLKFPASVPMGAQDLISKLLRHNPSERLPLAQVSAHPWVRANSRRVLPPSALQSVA

[21] = biological target: Myosin light chain kinase, smooth muscle (Homo sapiens) (UniProt Q15746); test: Inhibition of recombinant smMLCK (unknown origin) assessed as residual activity at 1 uM relative to control
[22] = biological target: Ephrin type-A receptor 2 (Homo sapiens) (UniProt P29317); test: Inhibition of recombinant EPHA2 (unknown origin) assessed as residual activity at 1 uM relative to control
[23] = biological target: SRSF protein kinase 1 (Homo sapiens) (UniProt Q96SB4); test: Inhibition of recombinant SRPK1 (unknown origin) assessed as residual activity at 1 uM relative to control
[24] = biological target: Tyrosine-protein kinase BTK (Homo sapiens) (UniProt Q06187); test: Inhibition of recombinant BTK (unknown origin) assessed as residual activity at 1 uM relative to control
Tyrosine-protein kinase BTK (Homo sapiens), sequence (Q06187 whole entry): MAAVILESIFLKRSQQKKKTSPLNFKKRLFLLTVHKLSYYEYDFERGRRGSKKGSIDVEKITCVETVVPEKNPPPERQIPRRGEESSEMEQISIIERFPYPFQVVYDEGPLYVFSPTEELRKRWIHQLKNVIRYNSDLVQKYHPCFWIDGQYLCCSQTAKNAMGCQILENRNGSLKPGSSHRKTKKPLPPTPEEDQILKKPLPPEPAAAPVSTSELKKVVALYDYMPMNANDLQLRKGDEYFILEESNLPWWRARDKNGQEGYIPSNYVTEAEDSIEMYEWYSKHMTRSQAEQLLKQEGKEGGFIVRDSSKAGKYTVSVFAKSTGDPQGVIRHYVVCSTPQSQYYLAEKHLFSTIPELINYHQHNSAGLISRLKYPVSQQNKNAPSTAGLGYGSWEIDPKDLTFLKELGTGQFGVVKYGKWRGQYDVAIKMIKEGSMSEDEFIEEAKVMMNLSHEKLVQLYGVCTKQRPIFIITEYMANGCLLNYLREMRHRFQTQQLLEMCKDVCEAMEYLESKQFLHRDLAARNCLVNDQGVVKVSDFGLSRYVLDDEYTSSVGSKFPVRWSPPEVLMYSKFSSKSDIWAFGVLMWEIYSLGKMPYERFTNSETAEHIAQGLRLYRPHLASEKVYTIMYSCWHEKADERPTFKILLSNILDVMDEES

[25] = biological target: High affinity nerve growth factor receptor (Homo sapiens) (UniProt P04629); test: Inhibition of recombinant TrkA (unknown origin) assessed as residual activity at 1 uM relative to control
[26] = biological target: Serine/threonine-protein kinase D1 (Homo sapiens) (UniProt Q15139); test: Inhibition of recombinant PKD1 (unknown origin) assessed as residual activity at 1 uM relative to control
[27] = biological target: Serine/threonine-protein kinase 3 (Homo sapiens) (UniProt Q13188); test: Inhibition of recombinant MST2 (unknown origin) assessed as residual activity at 1 uM relative to control
Serine/threonine-protein kinase 3 (Homo sapiens), sequence (Q13188 whole entry): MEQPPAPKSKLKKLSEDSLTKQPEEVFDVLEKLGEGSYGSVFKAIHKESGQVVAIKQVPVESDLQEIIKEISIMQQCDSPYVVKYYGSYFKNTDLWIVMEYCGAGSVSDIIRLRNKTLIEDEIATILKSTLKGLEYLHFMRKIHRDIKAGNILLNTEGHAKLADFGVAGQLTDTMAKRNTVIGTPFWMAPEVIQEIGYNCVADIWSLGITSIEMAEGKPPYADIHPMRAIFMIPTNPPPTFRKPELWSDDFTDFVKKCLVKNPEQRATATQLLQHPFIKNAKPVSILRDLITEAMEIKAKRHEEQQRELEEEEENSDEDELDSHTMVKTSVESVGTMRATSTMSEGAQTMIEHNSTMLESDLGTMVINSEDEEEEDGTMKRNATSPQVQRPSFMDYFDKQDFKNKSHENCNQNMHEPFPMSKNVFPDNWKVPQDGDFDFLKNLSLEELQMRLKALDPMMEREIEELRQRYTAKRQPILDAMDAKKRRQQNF

[28] = biological target: Mitogen-activated protein kinase 14 (Homo sapiens) (UniProt Q16539); test: Inhibition of recombinant p38alpha MAP kinase (unknown origin) assessed as residual activity at 1 uM relative to control
Mitogen-activated protein kinase 14 (Homo sapiens), sequence (Q16539 whole entry): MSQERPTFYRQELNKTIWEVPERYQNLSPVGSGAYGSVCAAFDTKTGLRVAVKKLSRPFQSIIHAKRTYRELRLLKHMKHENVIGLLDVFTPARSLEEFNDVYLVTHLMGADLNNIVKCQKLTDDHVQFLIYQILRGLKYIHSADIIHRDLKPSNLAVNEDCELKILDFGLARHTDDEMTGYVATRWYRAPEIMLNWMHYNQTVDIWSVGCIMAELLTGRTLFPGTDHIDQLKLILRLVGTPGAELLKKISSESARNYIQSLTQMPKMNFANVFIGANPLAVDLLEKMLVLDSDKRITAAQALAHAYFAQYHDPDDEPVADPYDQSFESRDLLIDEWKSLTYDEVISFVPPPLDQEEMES

[29] = biological target: Serine/threonine-protein kinase pim-1 (Homo sapiens) (UniProt P11309); test: Inhibition of recombinant PIM1 (unknown origin) assessed as residual activity at 1 uM relative to control
[30] = biological target: Serine/threonine-protein kinase N2 (Homo sapiens) (UniProt Q16513); test: Inhibition of recombinant PRK2 (unknown origin) assessed as residual activity at 1 uM relative to control

Q: Which inhibition [1] does the source give for `CC(O)CNc1nc(NCc2ccc(-c3ccccn3)cc2)c2[nH]nc(C(C)C)c2n1` (stereo unspecified) here?
A: Its inhibition is “Active”.

Q: What about the IC50 [2] of the same compound?
A: Its IC50 is 21 nM.

Q: And the Activity [3]?
A: Its Activity is 49%.

Q: What about the Activity [4] of the same compound?
A: Its Activity is 67%.

Q: And the Activity [5]?
A: Its Activity is 68%.

Q: And the Activity [6]?
A: The Activity was 69%.

Q: What about the Activity [7] of the same compound?
A: The Activity was 77%.

Q: And the Activity [8]?
A: The Activity was 79%.

Q: And the Activity [9]?
A: The Activity was “Dose-dependent effect”.

Q: And the IC50 ([9]; MCF7, 72 h)?
A: The IC50 was 27 nM.

Q: What about the IC50 [10] of the same compound?
A: Its IC50 is 87 nM.

Q: And the Activity [11]?
A: The Activity was “Dose-dependent effect”.

Q: And the Activity [12]?
A: Its Activity is “Active”.

Q: What about the Activity [13] of the same compound?
A: Its Activity is “Active”.

Q: What about the Activity [14] of the same compound?
A: Its Activity is “Active”.

Q: And the Activity [15]?
A: The Activity was “Dose-dependent effect”.

Q: And the Activity [16]?
A: The Activity was “Active”.

Q: And the Activity [17]?
A: The Activity was “Active”.

Q: What about the Activity [18] of the same compound?
A: Its Activity is 79%.

Q: And the Activity [19]?
A: Its Activity is 85%.

Q: What about the Activity [20] of the same compound?
A: The Activity was 89%.

Q: What about the Activity [21] of the same compound?
A: The Activity was 90%.

Q: And the Activity [22]?
A: The Activity was 92%.

Q: And the Activity [23]?
A: The Activity was 95%.

Q: What about the Activity [24] of the same compound?
A: The Activity was > 100%.

Q: What about the Activity [25] of the same compound?
A: The Activity was > 100%.

Q: And the Activity [26]?
A: Its Activity is > 100%.

Q: What about the Activity [27] of the same compound?
A: The Activity was > 100%.

Q: And the Activity [28]?
A: The Activity was > 100%.

Q: What about the Activity [29] of the same compound?
A: The Activity was > 100%.

Q: What about the Activity [30] of the same compound?
A: Its Activity is > 100%.
